Where two headings read alike, the source gives them in different places.
How the values were obtained:
[1] = Hepatic vaniprevir concentration by core needle biopsy; type: in vivo, human; conditions: for concentration at 12 h / Kp at 6 h: human, liver, oral, mean; for concentration at 12 h: Liver concentration C12h, mean (one subject), 12 h post-dose day 4; for Kp at 6 h: Liver:plasma ratio C6h, 6 h post-dose day 4
Summary of the method: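 Genotype 1 chronic HCV patients (n=3), non-cirrhotic, treatment-experienced, fixed sequence: 600 mg twice daily days 1–3 and a single dose on day 4, then after at least 30 days off drug, 300 mg on the same schedule. Ultrasound-guided core needle biopsy of the right hepatic lobe 6 or 12 h after the day-4 dose. Tissue weighed, stored at −70°C, homogenized in human EDTA plasma, extracted liquid–liquid at acidic pH, then LC-MS/MS (0.1–200 µg/g). Liver/plasma ratio calculated.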

[2] = Plasma vaniprevir pharmacokinetics; type: in vivo, human; conditions: for AUC(0-t) / Cmax / Tmax / half-life / concentration at 12 h: human, plasma, oral
Summary of the method: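 Same patients and fixed-sequence regimen: 600 mg then 300 mg twice daily days 1–3, single dose on day 4, at least 30-day washout between periods. Day-4 plasma over the 12-h dosing interval. LC-MS/MS, linear 1–1,000 ng/ml, CV under 10%, accuracy within ±10.0%. AUC0–12, Cmax, C12h, Tmax and t½ derived using nominal times. Tmax as median (min–max), t½ as harmonic mean ±pseudo sd.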

HCV RNA = assay: Decline of HCV RNA in patients on vaniprevir; type: in vivo; conditions: genotype 1 chronic HCV patients
[3] = cited from earlier work; for AUC0–12: plasma
[4] = chimpanzees, 10 mg/kg oral, cited from earlier work
[5] = rat, dog and rhesus monkey; cited from earlier work
[6] = system: liver organic anion-transporting polypeptides; conditions: cited from earlier work
[7] = 300 mg to 600 mg twice daily, day 4

With `CC[C@@H]1C[C@]1(NC(=O)[C@@H]1C[C@@H]2CN1C(=O)[C@H](C(C)(C)C)NC(=O)OCC(C)(C)CCCCc1cccc3c1CN(C3)C(=O)O2)C(=O)NS(=O)(=O)C1CC1` [vaniprevir] the concentration at 12 h ([1]; 300 mg, 300 mg twice daily) was 29.4 µM, the Kp at 6 h ([1]; 300 mg, 300 mg twice daily) was 166 and the concentration at 12 h ([1]; 600 mg, 600 mg twice daily) was 53.7 µM. The Kp at 6 h ([1]; 600 mg, 600 mg twice daily) was 67.3, the “Hepatic concentrations, 600 mg versus 300 mg twice daily regimen” value ([1]; mean liver concentrations at 6 and 12 h post-dose) was “twofold higher” and the “Increase in plasma AUC0–12 with a twofold increase in dose” value [2, 7] was “approximately fivefold”. For the same molecule, the “Increase in plasma C12h with a twofold increase in dose” value [2, 7] was “approximately sevenfold”, the “Increase in plasma Cmax with a twofold increase in dose” value [2, 7] was “approximately fivefold” and the AUC(0-t) ([2]; 300 mg) was 10.6 µM·h. The Cmax ([2]; 300 mg) was 2.6 µM, the Tmax ([2]; 300 mg) was 2 h and the half-life ([2]; 300 mg) was 6.3 ± 1.4 h. For the same molecule, the concentration at 12 h ([2]; 300 mg, C12 h, plasma trough, day 4, 300 mg twice daily, n=3, arithmetic mean ±SD [CV%]) was 0.16 µM, the concentration at 12 h ([2]; 300 mg, Plasma concentration C12h, mean, mean (one subject, Table 1), 300 mg twice daily, 12 h post-dose day 4) was 0.12 µM and the AUC(0-t) ([2]; 600 mg) was 59.5 µM·h. For the same molecule, the Cmax ([2]; 600 mg) was 13.5 µM, the Tmax ([2]; 600 mg) was 3 h and the half-life ([2]; 600 mg) was 3.6 ± 1 h. For the same molecule, the concentration at 12 h ([2]; 600 mg, C12 h, plasma trough, day 4, 600 mg twice daily, n=3, arithmetic mean ±SD [CV%]) was 1.11 µM, the concentration at 12 h ([2]; 600 mg, Plasma concentration C12h, mean, mean (one subject, Table 1), 600 mg twice daily, 12 h post-dose day 4) was 0.19 µM and the “Decline of HCV RNA by day 2” value (HCV RNA; 300 mg twice daily) was “approximately 3 log”. The “Decline of HCV RNA by day 2” value (HCV RNA; 600 mg twice daily) was “approximately 4 log”, the “Plasma vaniprevir Tmax” value ([3]; humans) was 1.5 to 3 h and the “AUC0–12” value ([3]; 300 mg twice daily) was 5.15 µM/h. For the same molecule, the “AUC0–12” value ([3]; 600 mg twice daily) was 23.36 µM/h, the Maximum liver concentration ([4]; reached at 12 h after dosing) was 31 µM and the “Plasma AUC0–24” value [4] was 5.2 µM/h. The “Liver concentrations at 24 h post-dose” value [5] was 200 to 600 nM and the “Liver organic anion-transporting polypeptides transport in vitro” value [6] was “saturated at high concentrations”.

Reference: publication PMC4714953 (Antiviral therapy, 2015)
